How the values were obtained:
[1] = Plasma pharmacokinetics in mouse after i.v. bolus; format: in vivo, mouse (NMRI); conditions: for level at 0.1 h / level at 0.25 h / level at 2 h: NMRI, plasma
Outline: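 Male and female NMRI mice, i.v. bolus of [14C]-test compound, 2.5 mg/kg (4.2 μmol/kg). Blood was taken by exsanguination under anesthesia (n = 3/time point) and spun 2 min at 10,000g. Plasma was counted by LSC from predose to 72 h. A separate unlabeled-dose study gave plasma from predose to 8 h for parent by validated LC/MS/MS. Noncompartmental analysis was used, with clearance related to hepatic blood flow.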

[2] = Plasma pharmacokinetics in Cynomolgus monkey after i.v. bolus; format: in vivo, Cynomolgus monkey (Macaca fascicularis)
Outline: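 Female Cynomolgus monkeys (n = 3), single i.v. bolus of [14C]-test compound. Plasma was sampled predose and at 0.1, 0.5, 1.0, 2, 4, 8, 24 and 48 h. Total radioactivity was read by LSC and parent compound by LC/MS/MS. PK parameters came from noncompartmental analysis as in mouse.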

[3] = Metabolite profiling of monkey plasma, urine and feces by radio-HPLC; format: in vivo, Cynomolgus monkey (Macaca fascicularis); conditions: Cynomolgus monkey, i.v.
Outline: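 Monkey samples after i.v. [14C]-test compound, 2.0 mg/kg. Plasma at 0.1–8 h was extracted twice with ethanol and centrifuged, and extracts went to LSC and radio-HPLC. Precipitates were combusted for total radioactivity. Urine (0–8 h, 8–24 h, then 24-h intervals to 120 h) was evaporated and reconstituted in mobile phase. Feces were processed as for mouse. Isocratic acetonitrile/ammonium acetate pH 4 on RP8e, UV 230 nm with radiodetection.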

[4] = Excretion of total radioactivity in monkey; format: in vivo, Cynomolgus monkey (Macaca fascicularis)
Outline: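 Female Cynomolgus monkeys (n = 3) got a single i.v. bolus of [14C]-test compound, 2.0 mg/kg. Urine and feces were collected 0–8 h, 8–24 h, then in 24-h intervals to 120 h. Both were counted by LSC as in the mouse study, with feces dried and combusted first. Excretion was expressed as % of radioactive dose.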

[5] = Plasma pharmacokinetics in rat after i.v. bolus; format: in vivo, Wistar rat; conditions: for clearance / half-life: in vivo
Outline: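 Wistar rats, intravenous bolus. Plasma was sampled at 0.1, 0.25, 0.5, 1, 2, 4 and 6 h postadministration.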

[6] = NADPH-dependent metabolism by monkey liver microsomes; format: in vitro ADME; conditions: monkeys, 10 and 100 µM, up to 6 h
rat hepatocytes = assay: Metabolism in cultured rat hepatocytes; format: in vitro ADME; conditions: 1 and 10 µg/mL, up to 24 h
human hepatocytes = assay: Metabolism in cultured human hepatocytes; format: in vitro ADME; conditions: 1 and 10 µg/mL, up to 24 h
[7] = Biological stability of the radiolabel; format: in vivo, rat; conditions: rats, within 72 h after dosing
[8] = cynomolgus monkey, in vivo, iv, 2 mg/kg
[9] = female, cynomolgus monkey, plasma, iv, 2 mg/kg

CC(C)[C@H]1C(=O)N[C@@H](CCCN=C(N)N)C(=O)NCC(=O)N[C@@H](CC(=O)O)C(=O)N[C@H](Cc2ccccc2)C(=O)N1C [cilengitide, cyclo‐(Asp‐D‐Phe‐N‐MeVal‐Arg‐Gly)]
clearance as share of hepatic blood flow (hbf) ([1]; female mice): 60% | level at 0.1 h ([1]; female, mouse, iv, 2.5 mg/kg): 2490 ng/mL | level at 0.25 h ([1]; female, mouse, iv, 2.5 mg/kg): 448 ng/mL | level at 2 h ([1]; female, mouse, iv, 2.5 mg/kg): 6.3 ng/mL | clearance as share of hepatic blood flow (hbf) ([1]; male mice): 105% | level at 0.1 h ([1]; male, mouse, iv, 2.5 mg/kg): 1240 ng/mL | level at 0.25 h ([1]; male, mouse, iv, 2.5 mg/kg): 439 ng/mL | level at 2 h ([1]; male, mouse, iv, 2.5 mg/kg): 8 ng/mL | clearance ([1]; mouse, in vivo, Plasma CL, value used for allometry): 63.5 mL/min/kg | Vd ([1]; mouse, in vivo, Vdss, range over both species (mouse and monkey)): 0.32 to 1.6 L/kg | AUC ([1]; mouse, in vivo, iv, 2.5 mg/kg, AUC0‐∞ of parent drug, male mice, 2.5 mg/kg i.v.): 440 ng·h/mL | Vd ([1]; mouse, in vivo, iv, 2.5 mg/kg, apparent Vdss, female mice, 2.5 mg/kg i.v.): 0.56 L/kg | Vd ([1]; mouse, in vivo, iv, 2.5 mg/kg, apparent Vdss, male mice, 2.5 mg/kg i.v.): 1.6 L/kg | clearance ([1]; mouse, in vivo, iv, 2.5 mg/kg, plasma clearance, female mice, 2.5 mg/kg i.v.): 53.3 mL/min/kg | clearance ([1]; mouse, in vivo, iv, 2.5 mg/kg, plasma clearance, male mice, 2.5 mg/kg i.v.): 94.7 mL/min/kg | half-life ([1]; mouse, in vivo, t1/2, mouse, value used for allometry): 20.4 min | half-life ([2]; cynomolgus monkey, in vivo): 75 min | clearance ([2]; cynomolgus monkey, in vivo, Plasma CL, monkey, value used for allometry): 4.83 mL/min/kg | AUC [2, 8]: 6460 ng·h/mL | Vd [2, 8]: 0.35 L/kg | half-life [2, 8]: 66 min | level at 0.1 h [2, 9]: 7020 ng/mL | level at 0.5 h [2, 9]: 3400 ng/mL | level at 8 h [2, 9]: 24.6 ng/mL | clearance as share of hbf ([2]; monkey): 12% | unchanged drug in plasma, share of total drug‐related material [3]: > 85% | extent of renal excretion [4]: 56% | clearance as share of hepatic blood flow (hbf) [5]: approximately 20% | level at 0.1 h ([5]; Wistar, plasma, iv, 2.5 mg/kg): 5360 to 5870 ng/mL | clearance [5]: 16.3 mL/min/kg | half-life [5]: 30 min | clearance ([5]; iv, 2.5 mg/kg): ~16.3 mL/min/kg | half-life ([5]; iv, 2.5 mg/kg): 14.4 to 30 min | metabolism by liver microsomes [6]: poorly metabolized | metabolism by cultured hepatocytes (rat hepatocytes): poorly metabolized | metabolism by cultured hepatocytes (human hepatocytes): poorly metabolized | dose exhaled as [^14C]‐CO2 [7]: less than 0.1 % of the dose
